Published values pooled from the literature.
Lines come from different studies, so protocols differ.

SMILES	tested on	test	system	conditions	quantity	value
CC(C)CC(=O)OC[C@H]1O[C@@](C#N)(c2ccc3c(N)ncnn23)[C@H](O)[C@@H]1O	HEp-2	cell growth or viability, CCK-8	–	5 days	CC50	> 100 µM
CC(C)Cc1cn([C@H]2[C@H]([C@H](O)[C@H](O)CO)OC(C(=O)O)=C[C@@H]2O)nn1	–	shake flask	aqueous buffer	2 h, pH 7.4	logD	-0.54
Cc1[nH]c(C)c(S(=O)(=O)Nc2ccc(S(=O)(=O)F)c(Cl)c2)c1C(=O)N1CCC(F)(F)C1	–	metabolic stability	human, liver microsomes	–	microsomal CLint	31.7 µL/min/mg
COc1ccc(NC(=O)N2CCCCN3[C@H](CN(C)C)[C@H](c4ccc(C#Cc5ccccc5)cc4)[C@@H]3C2)cc1	THP-1	cell growth or viability, ATP luminescence	–	72 h	CC50	2.87 µM
CC(C)CCC(=O)N[C@H]1[C@H]([C@H](O)[C@H](O)CO)OC(C(=O)O)=C[C@@H]1O	–	shake flask	aqueous buffer	2 h, pH 7.4	logD	-0.88
Cc1[nH]c(C)c(S(=O)(=O)Nc2ccc(S(F)(F)(F)(F)F)c(Cl)c2)c1C(=O)N1CCC(F)(F)C1	–	metabolic stability	rat, liver microsomes	–	microsomal CLint	20.5 µL/min/mg
O=C1NC2(CCC2)C(=O)N1c1ccc(F)c(C(F)(F)F)c1	–	metabolic stability	human, liver microsomes	–	microsomal CLint	11 µL/min/mg
N#C[C@@]1(n2ccc(N)nc2=O)O[C@H](CO)[C@@H](O)[C@H]1O	Calu-3	cell growth or viability	–	–	CC50	> 100 µM
CC1(CC(F)(F)F)NC(=O)N(c2ccc(F)c(C(F)(F)F)c2)C1=O (centres unmarked)	–	metabolic stability	human, liver microsomes	–	microsomal CLint	< 7 µL/min/mg
CC(C)(C)[C@H](NC(=O)C(F)(F)F)C(=O)N1C[C@H]2[C@@H]([C@H]1C(=O)N[C@H](C#N)C[C@@H]1CCNC1=O)C2(C)C	Calu-3	cell growth or viability	–	–	CC50	> 100 µM
CC/C(=C(\c1ccccc1)c1ccc(OCCN(C)C)cc1)c1ccccc1	MCF7	cell growth or viability, resazurin	–	72 h	IC50	18.2 µM
